Laboratory results: article PMC11585990 (Drug Design, Development and Therapy, 2024)

Assays:
[1] = In vivo antitumor assay, body weight of mice; design: species or system nu/nu mice; conditions: NTERA-2 cL.D1 xenograft, nude mice, 10 mg/kg daily intraperitoneal, 15 days
Method in brief: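 Male nu/nu mice aged 4–6 weeks received subcutaneous NTERA-2 cL.D1 cells (1×10⁷ in PBS). Once tumors reached 90–120 mm³, mice were randomized into four groups: vehicle, two reference inhibitors, or test compound, each at 10 mg/kg by daily intraperitoneal injection. Body weight and caliper tumor volume were recorded every 3 days for 15 days. n = 6 per group; mean ± SD.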

[2] = target: ATM (Homo sapiens, UniProt Q13315); assay: In vitro ATM inhibition assay; format: biochemical; conditions: recombinant human ATM, p53 substrate, HTRF
Chain of ATM (Q13315 whole entry): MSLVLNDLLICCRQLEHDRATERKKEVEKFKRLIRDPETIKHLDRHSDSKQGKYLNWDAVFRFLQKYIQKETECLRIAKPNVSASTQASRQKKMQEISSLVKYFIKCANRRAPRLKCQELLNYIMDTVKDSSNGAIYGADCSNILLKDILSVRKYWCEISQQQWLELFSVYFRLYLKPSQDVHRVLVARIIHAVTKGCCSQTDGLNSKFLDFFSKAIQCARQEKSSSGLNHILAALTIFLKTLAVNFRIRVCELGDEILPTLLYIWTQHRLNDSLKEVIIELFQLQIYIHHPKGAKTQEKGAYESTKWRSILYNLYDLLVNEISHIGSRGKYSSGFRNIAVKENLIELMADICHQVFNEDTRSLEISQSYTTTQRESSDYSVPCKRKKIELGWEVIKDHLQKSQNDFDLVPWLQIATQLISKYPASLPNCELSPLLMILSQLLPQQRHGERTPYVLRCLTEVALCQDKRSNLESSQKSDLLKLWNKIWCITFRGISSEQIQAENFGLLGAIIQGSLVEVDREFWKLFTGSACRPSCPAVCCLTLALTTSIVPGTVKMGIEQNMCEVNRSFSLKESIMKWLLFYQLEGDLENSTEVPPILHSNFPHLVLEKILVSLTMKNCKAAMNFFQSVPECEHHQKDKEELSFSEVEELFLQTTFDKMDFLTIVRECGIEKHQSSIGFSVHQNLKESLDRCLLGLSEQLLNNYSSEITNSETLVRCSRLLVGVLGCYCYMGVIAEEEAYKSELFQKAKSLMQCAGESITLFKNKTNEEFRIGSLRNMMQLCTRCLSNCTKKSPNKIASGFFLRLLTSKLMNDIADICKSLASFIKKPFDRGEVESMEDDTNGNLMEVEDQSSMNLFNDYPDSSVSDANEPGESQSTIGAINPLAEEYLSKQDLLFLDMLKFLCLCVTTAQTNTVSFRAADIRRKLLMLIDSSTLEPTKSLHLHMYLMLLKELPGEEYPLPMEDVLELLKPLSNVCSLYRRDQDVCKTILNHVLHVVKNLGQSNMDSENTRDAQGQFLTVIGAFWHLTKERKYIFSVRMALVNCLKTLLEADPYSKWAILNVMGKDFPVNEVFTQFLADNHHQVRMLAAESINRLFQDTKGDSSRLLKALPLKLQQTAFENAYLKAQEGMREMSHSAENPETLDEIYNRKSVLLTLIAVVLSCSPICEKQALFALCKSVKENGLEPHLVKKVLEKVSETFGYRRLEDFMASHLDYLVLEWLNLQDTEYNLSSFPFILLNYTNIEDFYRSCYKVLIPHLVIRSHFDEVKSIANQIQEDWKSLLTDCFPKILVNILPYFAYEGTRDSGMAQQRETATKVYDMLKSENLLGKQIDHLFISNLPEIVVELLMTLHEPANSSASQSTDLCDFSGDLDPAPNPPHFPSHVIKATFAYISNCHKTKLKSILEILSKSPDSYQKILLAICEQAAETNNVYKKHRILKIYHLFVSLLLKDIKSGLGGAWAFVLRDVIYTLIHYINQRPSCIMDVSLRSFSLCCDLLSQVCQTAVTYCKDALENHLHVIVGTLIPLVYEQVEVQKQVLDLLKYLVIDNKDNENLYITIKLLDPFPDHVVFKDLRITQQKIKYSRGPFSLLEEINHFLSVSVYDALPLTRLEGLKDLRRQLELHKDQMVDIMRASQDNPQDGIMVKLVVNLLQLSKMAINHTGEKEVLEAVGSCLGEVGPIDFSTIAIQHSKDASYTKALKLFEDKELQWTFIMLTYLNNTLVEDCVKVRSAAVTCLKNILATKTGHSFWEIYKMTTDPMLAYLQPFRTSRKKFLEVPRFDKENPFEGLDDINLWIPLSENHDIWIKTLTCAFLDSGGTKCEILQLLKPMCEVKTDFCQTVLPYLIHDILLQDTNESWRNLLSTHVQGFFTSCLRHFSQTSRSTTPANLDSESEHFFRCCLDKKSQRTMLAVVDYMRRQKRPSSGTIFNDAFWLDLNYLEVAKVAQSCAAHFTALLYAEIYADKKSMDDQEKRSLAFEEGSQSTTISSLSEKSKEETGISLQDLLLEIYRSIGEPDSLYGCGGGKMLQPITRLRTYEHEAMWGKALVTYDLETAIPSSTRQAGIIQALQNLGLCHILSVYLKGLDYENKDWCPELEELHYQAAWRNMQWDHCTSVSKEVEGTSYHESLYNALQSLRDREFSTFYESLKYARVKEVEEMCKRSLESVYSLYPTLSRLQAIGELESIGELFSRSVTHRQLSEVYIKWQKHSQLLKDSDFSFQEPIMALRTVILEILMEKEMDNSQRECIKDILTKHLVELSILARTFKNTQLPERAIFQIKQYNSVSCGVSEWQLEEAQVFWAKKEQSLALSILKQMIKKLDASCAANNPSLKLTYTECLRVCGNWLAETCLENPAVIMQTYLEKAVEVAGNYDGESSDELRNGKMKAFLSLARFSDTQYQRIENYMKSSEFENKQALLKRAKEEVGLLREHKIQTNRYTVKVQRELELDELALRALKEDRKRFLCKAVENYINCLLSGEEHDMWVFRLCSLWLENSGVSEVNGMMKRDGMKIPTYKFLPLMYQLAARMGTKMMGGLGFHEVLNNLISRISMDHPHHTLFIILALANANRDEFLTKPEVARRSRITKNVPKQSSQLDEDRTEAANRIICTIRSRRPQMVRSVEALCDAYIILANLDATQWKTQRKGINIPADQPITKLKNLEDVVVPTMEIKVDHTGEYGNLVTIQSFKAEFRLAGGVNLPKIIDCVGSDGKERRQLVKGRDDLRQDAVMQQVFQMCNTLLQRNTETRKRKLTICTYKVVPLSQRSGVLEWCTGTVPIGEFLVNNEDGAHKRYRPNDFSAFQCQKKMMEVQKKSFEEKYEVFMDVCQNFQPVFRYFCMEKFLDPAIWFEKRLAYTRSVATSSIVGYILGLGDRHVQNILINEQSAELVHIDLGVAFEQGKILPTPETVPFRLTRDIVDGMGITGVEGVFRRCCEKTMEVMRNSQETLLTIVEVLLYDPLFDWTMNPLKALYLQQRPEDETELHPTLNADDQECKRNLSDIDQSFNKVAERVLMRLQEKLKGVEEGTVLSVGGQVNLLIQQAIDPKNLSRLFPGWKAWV

[3] = target: HDAC2 (Homo sapiens, UniProt Q92769); assay: In vitro HDAC2 inhibition assay; format: biochemical; conditions: recombinant human HDAC2, Boc-Lys(acetyl)-AMC
Chain of HDAC2 (Q92769 whole entry): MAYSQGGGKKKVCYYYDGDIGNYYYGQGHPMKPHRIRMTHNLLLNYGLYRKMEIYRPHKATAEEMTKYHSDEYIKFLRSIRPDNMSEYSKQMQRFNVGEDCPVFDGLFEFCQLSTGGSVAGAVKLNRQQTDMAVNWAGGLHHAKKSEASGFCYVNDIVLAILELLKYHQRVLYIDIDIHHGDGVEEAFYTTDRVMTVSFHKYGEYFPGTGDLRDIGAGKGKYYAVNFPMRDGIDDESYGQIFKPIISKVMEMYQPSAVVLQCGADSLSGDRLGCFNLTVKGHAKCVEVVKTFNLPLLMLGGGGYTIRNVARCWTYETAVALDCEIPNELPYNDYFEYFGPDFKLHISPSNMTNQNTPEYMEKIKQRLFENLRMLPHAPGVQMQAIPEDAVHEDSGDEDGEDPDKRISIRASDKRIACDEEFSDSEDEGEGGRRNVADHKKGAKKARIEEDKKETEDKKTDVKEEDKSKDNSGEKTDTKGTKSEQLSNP

| Structure (SMILES) | body weight of mice [1] | ATM (IC50, nM) [2] | ATM (IC50, nM) ([2]; listed as vorinostat) | HDAC2 (IC50, nM) [3] | HDAC2 (IC50, nM) ([3]; listed as lartesertib) |
| --- | --- | --- | --- | --- | --- |
| O=C(CCCCCCC(=O)Nc1ccccc1)NO [Vorinostat] | slight decrease | no inhibition | did not affect |  |  |
| COc1cc2ncc3c(c2cc1-c1cn(C)nc1C)n(-c1c(F)cncc1OC)c(=O)n3C [Lartesertib] |  |  |  | no inhibition | no inhibitory effect |
